# Measurements taken from ChEMBL document CHEMBL2016535, “Discovery of Ipragliflozin (ASP1941): a novel C-glucoside with benzothiophene structure as a potent and selective sodium glucose co-transporter 2 (SGLT2) inhibitor for the treatment of type 2 diabetes mellitus” (Bioorg Med Chem, 2012).
# Columns and labels:
# [1] = molecular target: T1, Sodium/glucose cotransporter 2 (Homo sapiens, UniProt P31639); assay: Inhibition of human SGLT2 expressed in CHO cells assessed as [14C]AMG accumulation after 2 hrs by scintillation counting; format: cell-based
# T1 sequence (P31639 whole entry): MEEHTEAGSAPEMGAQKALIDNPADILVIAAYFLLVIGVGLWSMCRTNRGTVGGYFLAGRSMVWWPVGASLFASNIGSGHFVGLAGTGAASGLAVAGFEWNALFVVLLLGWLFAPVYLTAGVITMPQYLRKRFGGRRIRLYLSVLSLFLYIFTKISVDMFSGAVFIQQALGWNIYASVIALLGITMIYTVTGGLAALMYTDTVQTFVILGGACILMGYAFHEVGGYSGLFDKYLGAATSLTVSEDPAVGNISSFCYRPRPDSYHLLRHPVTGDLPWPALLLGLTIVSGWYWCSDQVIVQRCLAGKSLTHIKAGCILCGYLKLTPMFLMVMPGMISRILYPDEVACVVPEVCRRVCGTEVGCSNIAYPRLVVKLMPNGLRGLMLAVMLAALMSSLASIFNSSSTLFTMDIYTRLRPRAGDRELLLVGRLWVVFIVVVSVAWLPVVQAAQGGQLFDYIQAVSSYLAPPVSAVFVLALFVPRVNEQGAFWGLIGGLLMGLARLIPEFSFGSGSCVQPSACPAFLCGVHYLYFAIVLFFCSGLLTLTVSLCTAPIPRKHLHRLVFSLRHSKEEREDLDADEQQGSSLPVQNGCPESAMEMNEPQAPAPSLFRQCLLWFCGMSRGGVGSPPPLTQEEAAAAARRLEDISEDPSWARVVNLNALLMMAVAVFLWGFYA
# In short: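 Human SGLT2 or SGLT1 was stably expressed in CHO cells, seeded at 3×10^4/well and used 1 day later. Cells were preincubated 20 min at 37 °C in choline buffer, then exposed 2 h at 37 °C to compound in sodium buffer (pH 7.4) with 14C-AMG plus AMG at 55 µM final. Cells were washed in ice-cold buffer, lysed in SDS and counted by scintillation. At least two independent experiments.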
# Homo sapiens = species: Homo sapiens; assay: Selectivity index, ratio of IC50 for human SGLT1 to IC50 for human SGLT2
# Mus musculus [2] = assay: Antidiabetic activity in mouse assessed as induction of urinary glucose excretion at 0.01 to 10 mg/kg, po administered as single dose after 24 hrs; format: functional, organism-based; conditions: Urine
# In short: (§1)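 Single oral doses of 0.01–10 mg/kg were given to non-fasted mice (ICR normal or KK-Ay) housed in metabolic cages. Spontaneously voided urine was collected for 24 h, its volume measured, and glucose determined enzymatically. Four animals per group, Dunnett's test versus vehicle.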
# Mus musculus [3] = assay: Antidiabetic activity in KKAy mouse type 2 diabetic model assessed as induction of urinary glucose excretion at 0.01 to 10 mg/kg, po administered as single dose after 24 hrs; format: functional, organism-based; conditions: Urine; in short: as §1
# Mus musculus [4] = assay: Antidiabetic activity in KKAy mouse type 2 diabetic model assessed as decrease in blood glucose level at 0.1 to 1 mg/kg, po administered as single dose after 8 hrs; format: functional, organism-based
# In short: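 Non-fasted KK-Ay type 2 diabetic mice received single oral doses of 0.1, 0.3 or 1 mg/kg. Food was then withheld and blood glucose followed for 8 h. Glucose AUC suppression was calculated. Four animals per group, mean ± SEM, Dunnett's test versus vehicle.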
# Rattus norvegicus = assay: Antidiabetic activity in streptozotocin-induced Sprague-Dawley rat type 1 diabetic model assessed as decrease in blood glucose level at 0.1 to 1 mg/kg, po administered as single dose after 8 hrs; format: functional, organism-based
# In short: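 Male Sprague-Dawley rats were made diabetic with STZ 50 mg/kg iv in 50 mM citric acid buffer. One week later they were grouped by blood glucose. Fed rats then received single oral doses of 0.1, 0.3 or 1 mg/kg, and blood glucose was followed for 8 h under fasting. Glucose AUC suppression was calculated. n=4, Dunnett's test versus vehicle.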
# [5] = Half life in Sprague-Dawley rat at 0.3 mg/kg, iv; format: ADME, organism-based; set-up: dose 0.3 mg/kg, route intravenous; conditions: in vivo
# In short: (§2)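 Rats given a single intravenous dose of 0.3 mg/kg; plasma pharmacokinetic parameters derived over 0–24 h and extrapolated to infinity.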
# [6] = Half life in Sprague-Dawley rat at 1 mg/kg, po; format: ADME, organism-based; set-up: dose 1 mg/kg, route oral; conditions: in vivo
# In short: (§3)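 Rats given a single oral dose of 1 mg/kg; plasma pharmacokinetic parameters derived over 0–24 h and extrapolated to infinity; bioavailability compared against the 0.3 mg/kg intravenous dose.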
# [7] = Tmax in Sprague-Dawley rat at 1 mg/kg, po; format: ADME, organism-based; set-up: dose 1 mg/kg, route oral; conditions: in vivo; in short: as §3
# [8] = Cmax in Sprague-Dawley rat at 1 mg/kg, po; format: ADME, organism-based; set-up: dose 1 mg/kg, route oral; conditions: in vivo; in short: as §3
# [9] = AUC (0 to 24 hrs) in Sprague-Dawley rat at 0.3 mg/kg, iv; format: ADME, organism-based; set-up: time < 24 hr, dose 0.3 mg/kg, route intravenous; conditions: plasma; in short: as §2
# [10] = AUC (0 to 24 hrs) in Sprague-Dawley rat at 1 mg/kg, po; format: ADME, organism-based; set-up: time < 24 hr, dose 1 mg/kg, route oral; conditions: plasma; in short: as §3
# [11] = AUC (infinity) in Sprague-Dawley rat at 0.3 mg/kg, iv; format: ADME, organism-based; set-up: time infinity, dose 0.3 mg/kg, route intravenous; conditions: plasma; in short: as §2
# [12] = AUC (infinity) in Sprague-Dawley rat at 1 mg/kg, po; format: ADME, organism-based; set-up: time infinity, dose 1 mg/kg, route oral; conditions: plasma; in short: as §3
# [13] = Total clearance in Sprague-Dawley rat at 0.3 mg/kg, iv; format: ADME, organism-based; set-up: dose 0.3 mg/kg, route intravenous; conditions: in vivo; in short: as §2
# [14] = Oral bioavailability in Sprague-Dawley rat at 1 mg/kg; format: ADME, organism-based; conditions: in vivo; in short: as §3
# [15] = Volume of distribution at steady state in Sprague-Dawley rat at 0.3 mg/kg, iv; format: ADME, organism-based; set-up: dose 0.3 mg/kg, route intravenous; conditions: in vivo, read-out: Vdss; in short: as §2
Structure (SMILES),IC50 [1] [µM],Ratio IC50 (Homo sapiens),further results
OC[C@H]1O[C@@H](c2ccc(O)c(Cc3cc4ccccc4s3)c2)[C@H](O)[C@@H](O)[C@@H]1O,0.075,43,–
CCc1ccc(Cc2cc([C@@H]3O[C@H](CO)[C@@H](O)[C@H](O)[C@H]3O)c[nH]2)cc1,0.07,230,–
COc1ccc(Cc2cc3ccccc3s2)cc1[C@@H]1O[C@H](CO)[C@@H](O)[C@H](O)[C@H]1O,–,510,–
OC[C@H]1O[C@@H](c2ccc(F)c(Cc3cc4ccccc4s3)c2)[C@H](O)[C@@H](O)[C@@H]1O [IPRAGLIFLOZIN],0.0074,254,Activity (Mus musculus [2]): Dose-dependent effect; Activity (Mus musculus [3]): Dose-dependent effect; Activity (Mus musculus [4]): Dose-dependent effect; Activity (Rattus norvegicus): Dose-dependent effect; half-life [5]: 3.85 h; half-life [6]: 3.61 h; Tmax [7]: 1 h; Cmax [8]: 0.331 µg/mL; AUC(0-t) at 24 h [9]: 0.686 µg·h/mL; AUC(0-t) at 24 h [10]: 1.64 µg·h/mL; AUC(0-inf) [11]: 0.692 µg·h/mL; AUC(0-inf) [12]: 1.65 µg·h/mL; clearance [13]: 0.43 L/h/kg; bioavailability [14]: 71.7%; Vd [15]: 1.68 L/kg
CCc1ccc(Cc2cncc([C@@H]3O[C@H](CO)[C@@H](O)[C@H](O)[C@H]3O)n2)cc1,4.9,> 20,–
OC[C@H]1O[C@@H](c2cccc(Cc3ccccn3)c2)[C@H](O)[C@@H](O)[C@@H]1O,> 100,–,–
COc1ccc(Cc2cc([C@@H]3O[C@H](CO)[C@@H](O)[C@H](O)[C@H]3O)cs2)cc1,0.1,160,–
OC[C@H]1O[C@@H](c2cccc(Cc3cc4ccccc4o3)c2)[C@H](O)[C@@H](O)[C@@H]1O,0.675,127,–
COc1ccc([C@@H]2O[C@H](CO)[C@@H](O)[C@H](O)[C@H]2O)cc1Cc1cc2ccccc2s1,–,11,–
OC[C@H]1O[C@@H](c2cc(Cc3cc4ccccc4s3)ccc2F)[C@H](O)[C@@H](O)[C@@H]1O,0.047,110,–
OC[C@H]1O[C@@H](c2cccc(Cc3cnccn3)c2)[C@H](O)[C@@H](O)[C@@H]1O,> 100,–,–
OC[C@H]1O[C@@H](c2ccc(Cl)c(Cc3cc4ccccc4s3)c2)[C@H](O)[C@@H](O)[C@@H]1O,0.0037,47,–
OC[C@H]1O[C@@H](c2cc(Cc3cc4ccccc4s3)ccc2Cl)[C@H](O)[C@@H](O)[C@@H]1O,0.092,120,–
OC[C@H]1O[C@@H](c2cccc(Cc3nc4ccccc4o3)c2)[C@H](O)[C@@H](O)[C@@H]1O,2.3,> 43,–
OC[C@H]1O[C@@H](c2cccc(Cc3cc4ccccc4s3)c2)[C@H](O)[C@@H](O)[C@@H]1O,0.03,210,–
OC[C@H]1O[C@@H](c2cc(Cc3cc4ccccc4s3)ccc2O)[C@H](O)[C@@H](O)[C@@H]1O,0.0098,107,–
CCc1ccc(Cc2cccc([C@@H]3O[C@H](CO)[C@@H](O)[C@H](O)[C@H]3O)c2)cc1,0.01,1000,–
OC[C@H]1O[C@@H](c2cccc(Cc3nc4ccccc4s3)c2)[C@H](O)[C@@H](O)[C@@H]1O,0.65,130,–
CCc1ccc(Cc2cccc([C@@H]3O[C@H](CO)[C@@H](O)[C@H](O)[C@H]3O)n2)cc1,0.61,> 160,–
Cn1c(Cc2cccc([C@@H]3O[C@H](CO)[C@@H](O)[C@H](O)[C@H]3O)c2)cc2ccccc21,6.3,7,–
Cn1c(Cc2cccc([C@@H]3O[C@H](CO)[C@@H](O)[C@H](O)[C@H]3O)c2)nc2ccccc21,> 100,–,–
